As a reminder, the EC50 is the concentration that produces a half-maximal response.

The structures appear in SMILES notation. Some results are limits rather than exact numbers.

One data set relates to Vaccinia virus. As to the kind of experiment: Antiviral activity against Vaccinia virus infected in human HEL cells assessed as inhibition of virus-induced cytopathic effect after 3 days by microscopic method. The data set is classed as functional, organism-based. The note with it: Orthopoxvirus vaccinia, 72 h.
In the next data set the test system is Human adenovirus 2. Kind of data set: Antiviral activity against Human adenovirus 2 infected in human HEL cells assessed as inhibition of virus-induced cytopathic effect after 3 days by microscopic method. It is filed as functional, organism-based. Particulars: Human mastadenovirus C, 72 h. Put shortly: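 HEL cells were infected with adenovirus 2 for 2 h. Residual virus was then removed and the cells were incubated with medium containing graded compound concentrations for 3 days at 37°C. Virus-induced cytopathogenicity was scored microscopically.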
On the technique in general: Protection from cytopathic effect is a common read-out in antiviral testing.

Data set [1] has as its system Human alphaherpesvirus 1. As to the kind of experiment: Antiviral activity against acyclovir-resistant TK-defecient Herpes simplex virus 1 KOS infected in human HEL cells assessed as inhibition of virus-induced cytopathic effect after 3 days by microscopic method. The data set is classed as functional, organism-based. Particulars: Human alphaherpesvirus 1, KOS, 72 h.

The subject of data set [2] is Human alphaherpesvirus 1. As to the kind of experiment: Antiviral activity against Herpes simplex virus 1 KOS infected in human HEL cells assessed as inhibition of virus-induced cytopathic effect after 3 days by microscopic method. The data set is classed as functional, organism-based. The note with it: Human alphaherpesvirus 1, KOS, 72 h.
Data set [3] can be described thus: Selectivity index, ratio of MCC for HEL cells to EC50 for Herpes simplex virus 2 strain G infected in HEL cells. The data set is classed as toxicity, cell-based. The note with it: human, read-out: Selectivity Index. An outline of the steps: (§1)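 SI is MCC divided by EC50. […] MCC was measured in parallel on HEL cells seeded at 5 x 10^3 cells/well, as the lowest concentration causing microscopically visible alteration of cell morphology. The top concentration tested was 100 µM.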

Data set [4] is described as follows: Selectivity index, ratio of MCC for HEL cells to EC50 for Herpes simplex virus 1 KOS infected in HEL cells. The note with it: human, read-out: Selectivity Index. It is filed as toxicity, cell-based. An outline of the steps: as §1
Data set [5] is described as follows: Selectivity index, ratio of MCC for HEL cells to EC50 for Human coronavirus 229E infected in HEL cells. It is filed as toxicity, cell-based. The note with it: read-out: Selectivity Index. An outline of the steps: as §1
The test system of a further data set is Human alphaherpesvirus 2. Kind of data set: Antiviral activity against Human herpesvirus 2 strain G infected in human HEL cells assessed as inhibition of virus-induced cytopathic effect after 3 days by microscopic method. It is filed as functional, organism-based. The note with it: Human alphaherpesvirus 2, strain G, 72 h.
A short description of data set [6]: Cytotoxicity against HEL cells assessed as alteration in cell morphology after 3 days by microscopic method. It is filed as cell-based. Particulars: human. An outline of the steps:
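HEL cells were seeded at 5 x 10^3 cells/well and exposed to graded compound concentrations, up to 100 μM, in parallel with the antiviral assay. Cell morphology was examined by light microscopy. MCC is the minimum concentration causing a microscopically detectable alteration of normal cell morphology.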

Data set [7] in a line: Selectivity index, ratio of MCC for HEL cells to EC50 for acyclovir-resistant TK-defecient Herpes simplex virus 1 KOS infected in HEL cells. Particulars: human, read-out: Selectivity Index. It is filed as toxicity, cell-based. Put shortly: as §1
Data set [8] can be described thus: Selectivity index, ratio of MCC for HEL cells to EC50 for Human adenovirus 2 infected in HEL cells. It is filed as toxicity, cell-based. The note with it: read-out: Selectivity Index. Put shortly:
as §1

A further data set concerns Human coronavirus 229E. Kind of data set: Antiviral activity against Human coronavirus 229E infected in HEL cells assessed as reduction in virus-induced pathogenicity after 3 days by microscopic method. The data set is classed as functional, organism-based. Particulars: 72 h.
Data set [9] can be described thus: Selectivity index, ratio of MCC for HEL cells to EC50 for Vaccinia virus infected in HEL cells. It is filed as toxicity, cell-based. The note with it: human, read-out: Selectivity Index. An outline of the steps:
as §1

As to `CCOC(=O)C1(Cc2ccccc2)CN(c2ccccc2)Cc2nnn(Cc3ccc(Cl)c(Cl)c3)c21` (stereo unspecified), the EC50 in the data set with Vaccinia virus, with Human adenovirus 2, in the data set on Human alphaherpesvirus 1 [1], with Human alphaherpesvirus 1 [2], in the data set on Human alphaherpesvirus 2 and in the data set on Human coronavirus 229E was more than 100 µM each time. Besides, the selectivity ratio in [3], in data set [4], in [5], in data set [7], in [8] and in data set [9] was more than 8 in each case. The MCC at 72 h in [6] was more than 100 µM.
For `CCOC(=O)C1(Cc2ccccc2)CN(c2ccccc2)Cc2nnn(Cc3cccc(Cl)c3)c21` (stereo unspecified), the EC50 in the data set on Vaccinia virus, in the data set on Human adenovirus 2, in the data set on Human alphaherpesvirus 1 [1], in the data set on Human alphaherpesvirus 1 [2], in the data set with Human alphaherpesvirus 2 and in the data set with Human coronavirus 229E was more than 100 µM throughout. The selectivity ratio in [3], in [4], in [5], in [7], in data set [8] and in [9] was more than 8 each time. Moreover, the MCC at 72 h in data set [6] is more than 100 µM.
As to `CCOC(=O)C1(Cc2ccccc2)CN(c2ccccc2)Cc2nnn(Cc3cccc(F)c3)c21` (stereo unspecified), the 50% effective concentration (EC50) in the data set with Vaccinia virus, in the data set on Human adenovirus 2, in the data set on Human alphaherpesvirus 1 [1], with Human alphaherpesvirus 1 [2], with Human alphaherpesvirus 2 and in the data set on Human coronavirus 229E was more than 100 µM in each case. Also, the selectivity ratio in [3], in data set [4], in data set [5], in data set [7], in data set [8] and in data set [9] was more than 8 in each case. In data set [6], the MCC at 72 h is not below 100 µM.
In the case of `CCOC(=O)C1(Cc2ccccc2)CN(c2ccccc2)Cc2nnn(Cc3c(F)cccc3Cl)c21` (stereo unspecified), the EC50 with Vaccinia virus, with Human adenovirus 2, with Human alphaherpesvirus 1 [1], with Human alphaherpesvirus 1 [2], with Human alphaherpesvirus 2 and with Human coronavirus 229E was more than 100 µM each time. Also, the selectivity ratio in data set [3], in data set [4], in data set [5], in data set [7], in [8] and in [9] was more than 8 throughout. In addition, the MCC at 72 h in data set [6] was more than 100 µM.
For the molecule `CCOC(=O)C1(Cc2ccccc2)CN(c2ccccc2)Cc2nnn(Cc3ccc(OC)cc3)c21` (stereo unspecified), the EC50 with Vaccinia virus, with Human adenovirus 2, with Human alphaherpesvirus 1 [1], in the data set on Human alphaherpesvirus 1 [2], with Human alphaherpesvirus 2 and in the data set with Human coronavirus 229E was more than 100 µM in each case. For the same molecule, the selectivity ratio in [3], in [4], in [5], in data set [7], in data set [8] and in [9] was more than 8 in each case. The MCC at 72 h in data set [6] was more than 100 µM.
`CCOC(=O)C1(Cc2ccccc2)CN(c2ccccc2)Cc2nnn(Cc3ccccc3Cl)c21` (stereo unspecified): the EC50 in the data set on Vaccinia virus, in the data set on Human adenovirus 2, in the data set on Human alphaherpesvirus 1 [1], in the data set with Human alphaherpesvirus 1 [2], with Human alphaherpesvirus 2 and in the data set on Human coronavirus 229E was more than 100 µM each time. Moreover, the selectivity ratio in [3], in data set [4], in data set [5], in data set [7], in data set [8] and in data set [9] was more than 8 in each case. Besides, the MCC at 72 h in [6] was more than 100 µM.
`CCOC(=O)C1(Cc2ccccc2)CN(c2ccccc2)Cc2nnn(Cc3ccc(Cl)cc3)c21` (stereo unspecified): the concentration giving a half-maximal response (EC50) in the data set on Vaccinia virus, with Human adenovirus 2, with Human alphaherpesvirus 1 [1], in the data set with Human alphaherpesvirus 1 [2], in the data set with Human alphaherpesvirus 2 and in the data set with Human coronavirus 229E was more than 100 µM each time. In addition, the selectivity ratio in [3], in [4], in data set [5], in data set [7], in data set [8] and in [9] was more than 8 each time. Further, the MCC at 72 h in [6] was more than 100 µM.
For the molecule `CCCCCCn1nnc2c1CCN(c1ccc(F)cc1)C2`, the EC50 in the data set with Vaccinia virus, in the data set on Human adenovirus 2, with Human alphaherpesvirus 1 [1], in the data set on Human alphaherpesvirus 1 [2], in the data set with Human alphaherpesvirus 2 and with Human coronavirus 229E was more than 100 µM throughout. Further, the selectivity ratio in data set [3], in [4], in data set [5], in [7], in data set [8] and in [9] was more than 8 each time. The MCC at 72 h in data set [6] was more than 100 µM.
As for `CCOC(=O)C1(Cc2ccccc2)CN(c2ccccc2)Cc2nnn(Cc3ccccc3)c21` (stereo unspecified), the concentration for a half-maximal effect (EC50) with Vaccinia virus, with Human adenovirus 2, in the data set on Human alphaherpesvirus 1 [1], in the data set with Human alphaherpesvirus 1 [2], in the data set with Human alphaherpesvirus 2 and in the data set on Human coronavirus 229E was more than 100 µM in each case. Besides, the selectivity ratio in data set [3], in data set [4], in [5], in data set [7], in data set [8] and in data set [9] was more than 8 each time. Also, in [6], the MCC at 72 h is not below 20 µM.
For `CCOC(=O)C1(Cc2ccccc2)CN(c2ccccc2)Cc2nnn(Cc3ccc(F)cc3)c21` (stereo unspecified), the 50% effective concentration (EC50) in the data set on Vaccinia virus is more than 100 µM; with Human adenovirus 2, more than 100 µM; in the data set with Human alphaherpesvirus 1 [1] it was more than 100 µM; with Human alphaherpesvirus 1 [2], more than 100 µM; in the data set with Human alphaherpesvirus 2, more than 100 µM; in the data set on Human coronavirus 229E, 8.95 µM. The selectivity ratio in [3], in data set [4], in data set [5], in [7], in [8] and in data set [9] was more than 8 in each case. In data set [6], the MCC at 72 h was not below 100 µM.
Regarding `CCOC(=O)C1(Cc2ccccc2)CN(c2ccccc2)Cc2nnn(Cc3ccco3)c21` (stereo unspecified), the EC50 in the data set with Vaccinia virus, with Human adenovirus 2, in the data set on Human alphaherpesvirus 1 [1], in the data set on Human alphaherpesvirus 1 [2], with Human alphaherpesvirus 2 and with Human coronavirus 229E was more than 100 µM each time. Moreover, the selectivity ratio in data set [3], in data set [4], in [5], in [7], in [8] and in data set [9] was more than 8 in each case. In addition, in data set [6], the MCC at 72 h turned out to be 100 µM.
Regarding `CCOC(=O)C1(Cc2ccccc2)CN(c2ccccc2)Cc2nnn(Cc3cc(OC)c(OC)c(OC)c3)c21` (stereo unspecified), the concentration giving a half-maximal response (EC50) in the data set with Vaccinia virus, in the data set on Human adenovirus 2, with Human alphaherpesvirus 1 [1], in the data set with Human alphaherpesvirus 1 [2], in the data set with Human alphaherpesvirus 2 and in the data set on Human coronavirus 229E was more than 100 µM throughout. Moreover, the selectivity ratio in [3], in [4], in [5], in data set [7], in [8] and in [9] was more than 8 each time. The MCC at 72 h in data set [6] was not below 100 µM.
